Source: article PMC11555253 (Scientific Reports, 2024)

Assays:
[1] = system: α-glucosidase; assay: Enzyme kinetic study; type: biochemical, Saccharomyces cerevisiae; settings: Km increased, Vmax constant with rising inhibitor concentration
Summary of the method: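 Yeast α-glucosidase (1 U/mL) was preincubated 15 min at 30 °C with test compound at 0, 12.5, 25 and 50 µM or 0, 15, 30 and 60 µM. p-Nitrophenyl α-D-glucopyranoside was then added at graded concentrations, and absorbance change at 405 nm was followed for 20 min. Double-reciprocal plots were made, and KI was taken from a replot of apparent Km versus inhibitor concentration.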

[2] = system: α-glucosidase; assay: Fluorescence quenching measurements and thermodynamic analysis of binding; set-up: species or system Saccharomyces cerevisiae
Summary of the method: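 α-Glucosidase (0.1 U/mL) was equilibrated 10 min with test compound at 0 to 1.0 µM. Emission was scanned from 300–450 nm with excitation at 280 nm in a 1.0 cm quartz cell, and enzyme-free compound background was subtracted. Spectra covered 20–60 °C. KA came from F0/(F0–F) versus total drug concentration at 20 °C and 60 °C, with binding-site number at 20 °C.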

[3] = system: Saccharomyces cerevisiae α-glucosidase; assay: α-Glucosidase inhibition assay; type: biochemical; settings: IC50 compared with acarbose

| SMILES | inhibition mode [1] | KA (binding constant) ([2]; 20 °C) | KA (binding constant) ([2]; 60 °C) | times more potent than acarbose [3] [times] |
| --- | --- | --- | --- | --- |
| COc1ccccc1NC(=O)Cn1cc(CSc2nc3ccccc3c3nc(-c4ccccc4)c(-c4ccccc4)n23)nn1 [19e, 2-(4-(((2,3-diphenylimidazo[1,2-c]quinazolin-5-yl)thio)methyl)-1H-1,2,3-triazol-1-yl)-N-(2-methoxyphenyl)acetamide] | competitive inhibition | 4.8 × 10 ^4 L mol^–1 s^–1 | 2.7 × 10 ^4 L mol^–1 s^–1 | 15 |
| COc1ccccc1NC(=O)Cn1cc(CSc2nc3ccccc3c3nc4ccccc4n23)nn1 [27e, 2-(4-((benzo[4,5]imidazo[1,2-c]quinazolin-6-ylthio)methyl)-1H-1,2,3-triazol-1-yl)-N-(2-methoxyphenyl)acetamide] | competitive inhibition | 6.8 × 10 ^4 L mol^–1 s^–1 | 5.0 × 10 ^4 L mol^–1 s^–1 |  |
